Results taken from ChEMBL document CHEMBL1123566, “Synthesis and cardiac electrophysiological activity of 2- and 3-[(substituted phenyl)alkyl]quinuclidines. Structure-activity relationships” (1987).
Several values for one entry are separate records, joined by “and”; a condition that tells them apart may be missing. Identical values can stand only once.

Columns and labels:
[1] = species: Canis familiaris; assay: In vitro electrophysiological evaluation in canine cardiac ventricular muscle reported as maximum % change for conduction time(CT) at 0.1-10 uM concentration range; Minimal (<10% decrease or increase in CT).; type: functional, Canis lupus familiaris, Muscle tissue
In short: (§1)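 Canine right ventricle and papillary muscle strips in oxygenated Tyrode's solution, fitted with stimulating and recording electrodes. The extra-stimulus conduction-interval method was adapted for in vitro use. FRP and CT were read from a conduction-interval curve before and after various compound concentrations, and expressed as percent change from control. Compounds were taken from 10 mM deionized-water stock into Tyrode's. Each strip was used once as its own control.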

[2] = species: Canis familiaris; assay: In vitro electrophysiological evaluation in canine cardiac ventricular muscle reported as % change for the functional refractory period (FRP) at 10 uM at concentration range of 0.1-10 uM; set-up: species or system Canis lupus familiaris, Muscle tissue; in short: as §1
[3] = species: Canis familiaris; assay: In vitro electrophysiological evaluation in canine cardiac ventricular muscle reported as % change for conduction time(CT) at 10 uM at 0.1-10 uM concentration range; Minimal (<10% decrease or increase in CT).; type: functional, Canis lupus familiaris, Muscle tissue
[4] = species: Canis familiaris; assay: In vitro electrophysiological evaluation in canine cardiac ventricular muscle reported as maximum % change for functional refractory period (FRP) at 0.1-10 uM concentration range; concentration at which it occurred is 10 uM; set-up: species or system Canis lupus familiaris, Muscle tissue; in short: as §1
[5] = species: Canis familiaris; assay: In vitro electrophysiological evaluation in canine cardiac Purkinje fibres reported as percent change Vmax at 10 uM at concentration range of 0.1-100 uM; Minimal (<10% decrease or increase in V max).; type: functional, organism-based; conditions: Canis lupus familiaris, Purkinje fiber
In short: (§2)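 Canine cardiac Purkinje fibres, intracellular microelectrode recording, paced at a basic cycle length of 1 s. APD95 and Vmax read simultaneously. Compound: 10 mM stock in deionized water, diluted into Tyrode's solution, tested over the stated concentration range. Each fibre used once as its own control. Result is % change from control, given at 10 µM or as the maximum with its concentration. M = <10% decrease or an increase in Vmax.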

[6] = species: Canis familiaris; assay: In vitro electrophysiological evaluation in canine cardiac Purkinje fibres reported as percent change Vmax at 10 uM at concentration range of 1-100 uM; Minimal (<10% decrease or increase in V max).; type: functional; conditions: Canis lupus familiaris, Purkinje fiber; in short: as §2
[7] = species: Canis familiaris; assay: In vitro electrophysiological evaluation in canine cardiac Purkinje fibres reported as maximum percent change Vmax concentration range of 0.1-100 uM; Minimal (<10% decrease or increase in V max).; type: functional; conditions: Canis lupus familiaris; Purkinje fiber; in short: as §2
[8] = species: Canis familiaris; assay: In vitro electrophysiological evaluation in canine cardiac Purkinje fibres reported as % change for action potential duration at 10 uM at 1-100 uM concentration range; type: functional, Canis lupus familiaris, Purkinje fiber; in short: as §2
[9] = species: Canis familiaris; assay: In vitro electrophysiological evaluation in canine cardiac Purkinje fibres reported as % change for action potential duration at a concentration of 10 uM; type: functional, Canis lupus familiaris, Purkinje fiber; in short: as §2
[10] = species: Canis familiaris; assay: (§3) In vitro electrophysiological activity in canine cardiac occurred is 100 uM; type: functional, Canis lupus familiaris, Heart
[11] = species: Canis familiaris; assay: In vitro electrophysiological activity in canine cardiac occurred is 10 uM; type: functional, Canis lupus familiaris, Heart
[12] = species: Canis familiaris; assay: In vitro electrophysiological evaluation in canine cardiac ventricular muscle reported as maximum % change for functional refractory period (FRP) at 0.1-100 uM concentration range; concentration at which it occurred is 100 uM; set-up: species or system Canis lupus familiaris, Muscle tissue; in short: as §1
[13] = species: Canis familiaris; assay: In vitro electrophysiological evaluation in canine cardiac ventricular muscle reported as % change for conduction time(CT) at 10 uM at 0.1-100 uM concentration range; Minimal (<10% decrease or increase in CT).; type: functional, Canis lupus familiaris, Muscle tissue
[14] = species: Canis familiaris; assay: In vitro electrophysiological evaluation in canine cardiac ventricular muscle reported as maximum % change for conduction time(CT) at 0.1-100 uM concentration range; Minimal (<10% decrease or increase in CT).; type: functional, Canis lupus familiaris, Muscle tissue; in short: as §1
[15] = species: Canis familiaris; assay: In vitro electrophysiological evaluation in canine cardiac Purkinje fibres reported as maximum percent change Vmax concentration range of 1-100 uM; Minimal (<10% decrease or increase in V max).; type: functional; conditions: Canis lupus familiaris; Purkinje fiber; in short: as §2
[16] = species: Canis familiaris; assay: (§4) In vitro electrophysiological evaluation in canine cardiac occurred is 100 uM; type: functional; conditions: Canis lupus familiaris; Heart
[17] = species: Canis familiaris; assay: as §3; type: functional, Canis lupus familiaris, Heart; remark: listed apart in the source
[18] = species: Canis familiaris; assay: In vitro electrophysiological evaluation in canine cardiac ventricular muscle reported as % change for the functional refractory period (FRP) at 10 uM at concentration range of 0.1-100 uM; set-up: species or system Canis lupus familiaris, Muscle tissue; in short: as §1
[19] = species: Canis familiaris; assay: In vitro electrophysiological evaluation in canine cardiac Purkinje fibres reported as percent change Vmax at 10 uM at concentration range of 1-100 uM; type: functional; conditions: Canis lupus familiaris, Purkinje fiber; in short: as §2
[20] = species: Canis familiaris; assay: In vitro electrophysiological evaluation in canine cardiac ventricular muscle reported as maximum % change for functional refractory period (FRP) at 0.1-100 uM concentration range; concentration at which it occurred is 100 uM.; set-up: species or system Canis lupus familiaris, Muscle tissue; in short: as §1
[21] = species: Canis familiaris; assay: as §4; type: functional; conditions: Canis lupus familiaris; Heart; remark: listed apart in the source
[22] = species: Canis familiaris; assay: In vitro electrophysiological evaluation in canine cardiac Purkinje fibres reported as % change for action potential duration at 10 uM at 0.1-100 uM concentration range; type: functional, Canis lupus familiaris, Purkinje fiber; in short: as §2
[23] = species: Canis familiaris; assay: In vitro electrophysiological evaluation in canine cardiac Purkinje fibres reported as percent change Vmax concentration range of 0.1-100 uM; Minimal (<IO%increase or a decrease in CT); type: functional; conditions: Canis lupus familiaris; Purkinje fiber; in short: as §2
[24] = species: Canis familiaris; assay: In vitro electrophysiological evaluation in canine cardiac Purkinje fibres reported as percent change Vmax concentration range of 0.1-10 uM; Minimal (<IO%increase or a decrease in CT); type: functional; conditions: Canis lupus familiaris; Purkinje fiber; in short: as §2
[25] = species: Canis familiaris; assay: In vitro electrophysiological evaluation in canine cardiac Purkinje fibres reported as maximum percent change Vmax concentration range of 0.1-10 uM; Minimal (<IO%increase or a decrease in CT); type: functional; conditions: Canis lupus familiaris; Purkinje fiber; in short: as §2
[26] = species: Canis familiaris; assay: In vitro electrophysiological activity in canine cardiac Purkinje fibres given as maximum % change for action potential duration at 0.1-100 uM concentration; type: functional, Canis lupus familiaris, Purkinje fiber
In short: (§5)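 Canine cardiac Purkinje fibres, intracellular recording at 1 s basic cycle length, over cumulative concentration ranges. Compound 10 mM stock in deionized water diluted into Tyrode's. Each fibre used once as its own control. Value is the maximum % change from control in APD at 95% repolarization, with the concentration where it occurred; both values given if a biphasic response (>20% reversal) occurred.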

[27] = species: Canis familiaris; assay: In vitro electrophysiological activity in canine cardiac Purkinje fibres given as maximum % change for action potential duration at 0.1-10 uM concentration; type: functional, Canis lupus familiaris, Purkinje fiber; in short: as §5
[28] = species: Canis familiaris; assay: In vitro electrophysiological evaluation in canine cardiac Purkinje fibres reported as % change for action potential duration at 0.1-10 uM concentration range; type: functional, Canis lupus familiaris, Purkinje fiber; in short: as §2
[29] = species: Canis familiaris; assay: In vitro electrophysiological evaluation in canine cardiac Purkinje fibres reported as maximum percent change Vmax concentration range of 0.1-100 uM; type: functional; conditions: Canis lupus familiaris; Purkinje fiber; in short: as §2
[30] = species: Canis familiaris; assay: In vitro electrophysiological evaluation in canine cardiac Purkinje fibres reported as % change for action potential duration at 0.1-100 uM concentration range; type: functional, Canis lupus familiaris, Purkinje fiber; in short: as §2
[31] = species: Canis familiaris; assay: In vitro electrophysiological evaluation in canine cardiac ventricular muscle reported as maximum % change for functional refractory period (FRP) at 0.1-100 uM concentration range; concentration at which it occurred is 10 uM; set-up: species or system Canis lupus familiaris, Muscle tissue; in short: as §1
[32] = species: Canis familiaris; assay: In vitro electrophysiological evaluation in canine cardiac Purkinje fibres reported as percent change Vmax at 10 uM at concentration range of 0.1-100 uM.; type: functional, organism-based; conditions: Canis lupus familiaris, Purkinje fiber; in short: as §2

SMILES | Vmax [5] [%] | Vmax [6] [%] | Vmax [7] [%] | APD95 [8] [%] | APD95 [9] [%] | APD95 [10] | APD95 [11] | FRP [12] | CT [13] [%] | CT [14] [%] | Vmax [15] [%] | Vmax [16] [%] | FRP [18] | Vmax [21] | APD95 [22] | also measured
CC(=O)C(CC1C(=O)C2CCN1CC2)C(=O)c1ccccc1.Cl (stereo unspecified) | < 10 | < 10 | < 10 | -5 | -6 | -19% | -6% | – | – | – | – | – | – | – | – | CT [1]: <10%; FRP [2]: 14%; CT [3]: <10%; FRP [4]: 20%
CS(=O)(=O)Nc1cc(C(=O)CCC2C(=O)C3CCN2CC3)ccc1Cl.Cl (stereo unspecified) | < 10 | – | – | -3 | -4 | 17% | – | 21% and 32% and 15% | <10 | <10 | < 10 | -28 | – | – | – | APD95 [17]: 21%
CCOC(=O)C(CC1C(=O)C2CCN1CC2)C(=O)c1ccc(NS(C)(=O)=O)cc1.Cl (stereo unspecified) | – | < 10 | – | 12 | 11 | 39% and 40% | – | 7% and 16% | <10 | <10 | < 10 | -36 | 5% and 9% | – | – | Vmax [19]: -24%
CS(=O)(=O)Nc1ccc(C(=O)CCC2C(=O)C3CCN2CC3)cc1.Cl (stereo unspecified) | < 10 | < 10 | < 10 | 5 | 16 | 36% and 18% | – | – | <10 | <10 | < 10 | – | 18% and 12% and 13% | -24% | -1% and 10% | FRP [20]: 32% and 21% and 24%; APD [22]: 24%
CCCCCCC[N+]12CCC(CC1)C(CCc1ccc(Cl)cc1)C2.[Br-] (stereo unspecified) | – | – | – | – | – | – | – | – | – | – | – | – | – | – | – | Vmax [23]: < 10%; Vmax [24]: < 10%; Vmax [25]: < 10%; APD95 [26]: 23%; APD95 [27]: 26%; APD95 [28]: 23%; Vmax [29]: -58%; APD95 [30]: 22%
CCOC(=O)C(CC1C(=O)C2CCN1CC2)C(=O)c1ccc([N+](=O)[O-])cc1.Cl (stereo unspecified) | < 10 | – | – | – | 2 | -12% and 0% and -5% | 23% and 22% | 38% | <10 | <10 | – | – | 22% and 35% | -26% and -13% and -18% | 23% and 22% | FRP [31]: 22%; Vmax [32]: -12%
